For data set [1], the target named is T1, Nuclear receptor subfamily 1 group I member 3 (Mus musculus, UniProt O35627, F171A). The following applies: HEK293, mouse.
For data set [2], the target named is Nuclear receptor subfamily 1 group I member 3 (Mus musculus, UniProt O35627, S251L). In words: Effect on nuclear co-repressor receptor binding to mouse CAR S251L mutant […] at 1 uM by yeast two-hybrid assay. It counts as cell-based. The following applies: read-out: Activity. The method in brief:
(§1)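 Yeast expressing wild-type or mutant mouse CAR LBD plus NCoR, selected on SD plates lacking leucine and tryptophan. Pooled colonies treated with DMSO or compound for 3.5 h. β-Galactosidase activity normalized to cell density. Reference is 10 µM androstenol (=100). Mean ± SD of two independent determinations, each in triplicate.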

Data set [3] concerns the target T2, Nuclear receptor subfamily 1 group I member 3 (Mus musculus, UniProt O35627, N175A). In words: Decrease in mouse CAR N175A mutant activation expressed in HEK293 cells at 1 uM by mammalian one-hybrid assay. It counts as cell-based. The following applies: read-out: Activity. A digest of the protocol:
(§2)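 GAL4 DBD fused to mouse CAR LBD (residues 118-358), wild type or point mutant, cotransfected with UASx4-tk-luc reporter and pCMVβ into HEK293 cells. Cells cultured with DMSO (0.1% v/v) or compound (final 1, 2 or 10 µM). Lysed 24 h post-transfection. Luciferase normalized to β-galactosidase, expressed relative to empty GAL4 vector (=1.0). Mean ± SD, three independent experiments.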

Data set [4] has as its target T3, Nuclear receptor subfamily 1 group I member 3 (Mus musculus, UniProt O35627, T350A). Kind of data set: Decrease in mouse CAR T350A mutant activation expressed in HEK293 cells at 1 uM by mammalian one-hybrid assay. It counts as cell-based. The following applies: read-out: Activity. The method in brief: as §2
Data set [5] has as its target T4, Nuclear receptor subfamily 1 group I member 3 (Mus musculus, UniProt O35627, L253F). In words: Effect on nuclear co-repressor receptor binding to mouse CAR L253F mutant […] at 1 uM by yeast two-hybrid assay. It counts as cell-based. The following applies: read-out: Activity. The method in brief: as §1
Data set [6] addresses T5, Nuclear receptor subfamily 1 group I member 3 (Mus musculus, UniProt O35627, I252L). Kind of data set: Enhancement of steroid receptor coactivator 1 binding to mouse CAR I252L mutant […] at 1 uM by yeast two-hybrid assay. It counts as cell-based. The method in brief: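 Yeast two-hybrid assay. Yeast co-expressing wild-type or mutant mouse CAR LBD and the SRC-1 partner were selected on SD plates lacking leucine and tryptophan. Random colonies were pooled and amplified, then treated with DMSO or test chemical for 3.5 h. β-galactosidase activity was normalized to cell density and set relative to wild-type mCAR + SRC-1 with DMSO (=100). Mean ± standard deviation of two determinations, each in triplicate.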

The target of data set [7] is T5, Nuclear receptor subfamily 1 group I member 3. The following applies: HEK293, mouse.
For data set [8], the target named is T6, mouse CAR (NR1I3), wild type (Mus musculus, UniProt O35627).
T6 sequence (O35627 whole entry): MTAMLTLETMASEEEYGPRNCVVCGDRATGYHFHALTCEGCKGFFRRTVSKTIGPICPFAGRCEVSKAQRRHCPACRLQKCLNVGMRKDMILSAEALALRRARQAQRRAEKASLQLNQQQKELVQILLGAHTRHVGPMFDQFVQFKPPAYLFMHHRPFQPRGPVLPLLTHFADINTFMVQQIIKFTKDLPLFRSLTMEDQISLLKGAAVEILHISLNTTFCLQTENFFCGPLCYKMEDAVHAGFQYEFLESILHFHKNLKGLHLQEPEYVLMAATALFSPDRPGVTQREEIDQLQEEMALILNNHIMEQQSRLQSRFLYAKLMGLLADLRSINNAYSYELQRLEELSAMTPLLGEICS
In words: Decrease in wild type mouse CAR activation expressed in HEK293 cells at 10 uM by mammalian one-hybrid transactivation assay. It counts as cell-based. The following applies: HEK293 cells expressing wild type mouse CAR, read-out: Activity. A digest of the protocol:
as §2

Data set [9] deals with T4, Nuclear receptor subfamily 1 group I member 3. In words: Decrease in steroid receptor coactivator 1 binding to mouse CAR L253F mutant […] at 2 uM by yeast two-hybrid assay. It counts as cell-based. The following applies: read-out: Activity. A digest of the protocol: (§3)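 Yeast two-hybrid: yeast expressing wild-type or mutant mouse CAR LBD plus SRC-1 or NCoR, selected on SD medium lacking Leu and Trp. Pooled colonies treated with DMSO or test chemical for 3.5 h. β-Galactosidase normalized to cell density. SRC-1 reference: wild-type + DMSO = 100. NCoR reference: 10 µM androstenol = 100. Mean ± SD, two independent determinations, each in triplicate.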

The target of data set [10] is T3, Nuclear receptor subfamily 1 group I member 3. Kind of data set: Decrease in nuclear co-repressor receptor binding to mouse CAR T350A mutant […] at 2 uM by yeast two-hybrid assay. The following applies: read-out: Activity. It counts as cell-based. The method in brief:
as §3

Data set [11] deals with T7, Nuclear receptor subfamily 1 group I member 3 (Mus musculus, UniProt O35627, T350M). In words: Effect on steroid receptor coactivator 1 binding to mouse CAR T350M mutant […] at 2 uM by yeast two-hybrid assay. It counts as cell-based. The following applies: read-out: Activity. A digest of the protocol:
as §3

Data set [12] concerns the target T8, Nuclear receptor subfamily 1 group I member 3 (Mus musculus, UniProt O35627, L212A). Kind of data set: Enhancement of steroid receptor co-activator 1 binding to mouse CAR L212A mutant […] at 2 uM by yeast two-hybrid assay. It counts as cell-based. A digest of the protocol: as §3
In data set [13] the target is Nuclear receptor subfamily 1 group I member 3 (Mus musculus, UniProt O35627, L353A). Kind of data set: Decrease in nuclear co-repressor receptor binding to mouse CAR L353A mutant […] at 2 uM by yeast two-hybrid assay. The following applies: read-out: Activity. It counts as cell-based. A digest of the protocol:
as §3

The target of data set [14] is T8, Nuclear receptor subfamily 1 group I member 3. In words: Activation of mouse CAR L212A mutant expressed in HEK293 cells at 2 uM by mammalian one-hybrid assay. It counts as cell-based. The following applies: hek293, 2 µM. The method in brief: (§4)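 GAL4-DBD fused to mouse CAR LBD (residues 118-358), wild-type or point mutant, cotransfected with UASx4-tk-luc reporter and pCMVβ into HEK293 cells. Cells were exposed to final 1 µM, 2 µM or 10 µM test chemical, or 0.1% v/v DMSO, for 24 h after transfection. Luciferase was normalized to β-galactosidase and set against empty GAL4 vector (=1.0). Mean ± standard deviation, three independent experiments.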

In data set [15] the target is T1, Nuclear receptor subfamily 1 group I member 3. Kind of data set: Activation of mouse CAR F171A mutant expressed in HEK293 cells at 2 uM by mammalian one-hybrid assay. It counts as cell-based. The following applies: hek293, 2 µM. A digest of the protocol: as §4
In data set [16] the target is T7, Nuclear receptor subfamily 1 group I member 3. In words: Decrease in nuclear co-repressor receptor binding to mouse CAR T350M mutant […] at 2 uM by yeast two-hybrid assay. It counts as cell-based. The following applies: read-out: Activity. The method in brief:
as §3

For data set [17], the target named is T2, Nuclear receptor subfamily 1 group I member 3. Kind of data set: Decrease in steroid receptor coactivator 1 binding to mouse CAR N175A mutant […] at 10 uM by yeast two-hybrid assay. It counts as cell-based. The following applies: read-out: Activity. A digest of the protocol: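 Yeast expressing wild-type or mutant mouse CAR LBD plus SRC-1, selected on SD plates lacking leucine and tryptophan. Pooled colonies treated with DMSO or compound for 3.5 h. β-Galactosidase activity normalized to cell density. Reference is wild-type CAR + SRC-1 with DMSO (=100). Mean ± SD of two independent determinations, each in triplicate.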

The target of data set [18] is Nuclear receptor subfamily 1 group I member 3 (Mus musculus, UniProt O35627, F171L). The following applies: HEK293, mouse.
Chain of Nuclear receptor subfamily 1 group I member 3 (Mus musculus, UniProt O35627, F171L) (O35627 whole entry F171L): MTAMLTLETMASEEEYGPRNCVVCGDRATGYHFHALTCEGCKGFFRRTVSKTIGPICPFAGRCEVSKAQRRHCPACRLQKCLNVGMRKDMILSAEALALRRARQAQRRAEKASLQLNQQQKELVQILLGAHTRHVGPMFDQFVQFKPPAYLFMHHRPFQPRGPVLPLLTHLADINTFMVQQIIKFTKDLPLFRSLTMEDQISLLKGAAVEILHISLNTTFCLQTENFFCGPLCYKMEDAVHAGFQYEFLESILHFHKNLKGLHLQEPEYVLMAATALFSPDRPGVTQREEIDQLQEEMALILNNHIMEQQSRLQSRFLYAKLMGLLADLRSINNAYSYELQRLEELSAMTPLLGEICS

Structures are written as SMILES. Where only a bound is given, the exact number is not on record here.

T3 sequence (O35627 whole entry T350A): as the sequence (O35627 whole entry F171L) above, with L171F, T350A counted along it
T5 sequence (O35627 whole entry I252L, the tested form may be a part): as the sequence (O35627 whole entry F171L) above, with L171F, I252L counted along it
T1 sequence (O35627 whole entry F171A): as the sequence (O35627 whole entry F171L) above, with L171A counted along it
T2 sequence (O35627 whole entry N175A, the tested form may be a part): as the sequence (O35627 whole entry F171L) above, with L171F, N175A counted along it
T8 sequence (O35627 whole entry L212A): as the sequence (O35627 whole entry F171L) above, with L171F, L212A counted along it
T7 sequence (O35627 whole entry T350M): as the sequence (O35627 whole entry F171L) above, with L171F, T350M counted along it
T4 sequence (O35627 whole entry L253F, the tested form may be a part): as the sequence (O35627 whole entry F171L) above, with L171F, L253F counted along it
Chain of Nuclear receptor subfamily 1 group I member 3 (Mus musculus, UniProt O35627, L353A) (O35627 whole entry L353A): as the sequence (O35627 whole entry F171L) above, with L171F, L353A counted along it
Chain of Nuclear receptor subfamily 1 group I member 3 (Mus musculus, UniProt O35627, S251L) (O35627 whole entry S251L, the tested form may be a part): as the sequence (O35627 whole entry F171L) above, with L171F, S251L counted along it

On to `COc1ccccc1CC(CC(=O)Cc1ccccc1)OC` (stereo not drawn), for which, in data set [1], the activity at 10 µM is under 50%.

On to `Clc1cnc(Oc2ccc(Oc3ncc(Cl)cc3Cl)cc2)c(Cl)c1`, for which the activity at 1 µM in data set [2] and in data set [5] was under 50% in each case. Moreover, the inhibition at 1 µM in data set [3] and in data set [4] was under 50% each time. In data set [6], the Activity result is recorded as “>= 50%”.

In the case of `C[C@]12CC[C@@H](O)C[C@@H]1CC[C@@H]1[C@@H]2CC[C@]2(C)C=CC[C@@H]12` [ANDROSTENOL], in data set [7], the activity at 10 µM was under 50%. In [8], the inhibition at 10 µM is over 60%.

In the case of `Clc1ccccc1C(c1ccccc1)(c1ccccc1)n1ccnc1` [CLOTRIMAZOLE], the inhibition at 2 µM in data set [9], in [10], in data set [13] and in data set [16] was at least 50% throughout. For the same compound, the activity at 2 µM in data set [11] is under 50%. In addition, the Activity result in data set [12] is on record as “>= 50%”; in [14], under 50%; in data set [15], over 100%.

Consider `COc1ccc(C(c2ccc(OC)cc2)C(Cl)(Cl)Cl)cc1` [METHOXYCHLOR], for which the inhibition at 10 µM in data set [17] is at least 50%. In data set [18], this compound yielded an activity at 10 µM of under 50%.

The values above are taken from ChEMBL document CHEMBL1152300, “Ligand specificity of constitutive androstane receptor as probed by induced-fit docking and mutagenesis” (J Med Chem, 2008).
